Source: ChEMBL document CHEMBL4138242, “Synthesis and antibacterial evaluation of novel cationic chalcone derivatives possessing broad spectrum antibacterial activity” (Eur J Med Chem, 2018)
Activity calls are given as the source filed them. The rule behind the calls is not given here.

Tests used:
Escherichia coli [1] = test: Antibacterial activity against drug-resistant NDM1 producing Escherichia coli clinical isolate EC-14-54 after 16 to 20 hrs by broth microdilution method; format: functional
Procedure, shortened: (§1)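 CLSI broth microdilution in Mueller-Hinton broth. A 4-6 h culture was diluted to about 10⁶ CFU/mL and mixed 1:1 with compound dilutions prepared at 256 to 0.5 µg/mL from aqueous stocks. Plates were incubated at 37 °C for 16-20 h and read visually for MIC. Each concentration was run in duplicate, and the experiment was repeated at least twice. Vancomycin and meropenem were comparators.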

Escherichia coli [2] = test: Antibacterial activity against drug-resistant NDM1 producing Escherichia coli clinical isolate Ecl-14-56 after 16 to 20 hrs by broth microdilution method; format: functional; procedure, shortened: as §1
Staphylococcus aureus [3] = test: Antibacterial activity against Staphylococcus aureus ATCC 29213 after 16 to 20 hrs by broth microdilution method; format: functional
Procedure, shortened: (§2)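 Broth microdilution per CLSI. Bacteria grown 4-6 h (about 10⁸ CFU/mL), then diluted to about 10⁶ CFU/mL. Medium: Mueller-Hinton broth, except Luria-Bertani broth for E. coli. Compounds in sterile water, twofold series 256-0.5 µg/mL, mixed 1:1 with inoculum, 37 °C for 16-20 h. MIC is the lowest concentration without visible growth. Duplicate wells; experiment repeated at least twice.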

Klebsiella pneumoniae [4] = test: Antibacterial activity against drug-resistant carbapenemase producing Klebsiella pneumoniae clinical isolate KP-14-3 after 16 to 20 hrs by broth microdilution method; format: functional; procedure, shortened: as §1
Escherichia coli [5] = test: Antibacterial activity against drug-resistant NDM1 producing Escherichia coli clinical isolate Ecl-14-59 after 16 to 20 hrs by broth microdilution method; format: functional; procedure, shortened: as §1
Klebsiella pneumoniae [6] = test: Antibacterial activity against drug-resistant carbapenemase producing Klebsiella pneumoniae clinical isolate KP-13-45 after 16 to 20 hrs by broth microdilution method; format: functional; procedure, shortened: as §1
Klebsiella pneumoniae [7] = test: Antibacterial activity against drug-resistant carbapenemase producing Klebsiella pneumoniae clinical isolate KP-13-55 after 16 to 20 hrs by broth microdilution method; format: functional; procedure, shortened: as §1
Staphylococcus aureus [8] = test: Antibacterial activity against methicillin-resistant Staphylococcus aureus clinical isolate 1-may after 16 to 20 hrs by broth microdilution method; format: functional; procedure, shortened: as §1
[9] = Hemolytic activity in sheep RBC after 1 hr; format: ADME, cell-based, Ovis aries, Erythrocyte; conditions: sheep red blood cells (erythrocytes)
Procedure, shortened: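 Sheep red blood cells (150 µL suspension) mixed with 50 µL of compound dilutions (5120-10 µg/mL), 1 h at 37 °C, then centrifuged. Supernatant read at 540 nm. Percent hemolysis calculated relative to RBC-only control (0%) and 0.1% Triton X-100 (100%).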

Staphylococcus aureus [10] = test: Antibacterial activity against methicillin-resistant Staphylococcus aureus clinical isolate 0906202 after 16 to 20 hrs by broth microdilution method; format: functional; procedure, shortened: as §1
Staphylococcus aureus [11] = test: Antibacterial activity against methicillin-resistant Staphylococcus aureus clinical isolate 20131012632sau after 16 to 20 hrs by broth microdilution method; format: functional; procedure, shortened: as §1
Staphylococcus aureus [12] = test: Induction of inner membrane permeabilization in Staphylococcus aureus ATCC 29213 at 10 to 20 ug/ml measured every 2 mins for 12 mins by propidium iodide staining-based fluorescence assay; format: functional, organism-based
Procedure, shortened: (§3)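 Mid-log cells (~10⁸ CFU/mL) were suspended in PBS (S. aureus) or HEPES/glucose/KCl (E. coli). They were preincubated with propidium iodide for 30 min (S. aureus) or 40 min (E. coli), and baseline fluorescence was read for 8 min. Compound was added to 20 µg/mL final, and fluorescence (ex 535/em 617 nm) was read every 2 min for 12 min.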

Enterococcus faecalis = test: Antibacterial activity against Enterococcus faecalis ATCC 29212 after 16 to 20 hrs by broth microdilution method; format: functional; procedure, shortened: as §2
Escherichia coli [13] = test: Antibacterial activity against drug-resistant NDM1 producing Escherichia coli clinical isolate SM-15-84 after 16 to 20 hrs by broth microdilution method; format: functional; procedure, shortened: as §1
Escherichia coli [14] = test: Induction of cytoplasmic membrane depolarization in Escherichia coli ATCC 25922 at 10 to 20 ug/ml measured every 2 mins for 12 mins by DiSC35 dye-based fluorescence assay; format: functional, organism-based
Procedure, shortened: (§4)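 Mid-log cells (~10⁸ CFU/mL) were suspended in PBS (S. aureus) or HEPES/glucose/KCl with EDTA (E. coli). They were preloaded with DiSC3(5) for 30 min (S. aureus) or 40 min (E. coli), and baseline fluorescence was read for 8 min. Compound was added to 20 µg/mL final, and fluorescence (ex 622/em 670 nm) was read every 2 min for 12 min. Water served as control.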

Klebsiella pneumoniae [15] = test: Antibacterial activity against drug-resistant carbapenemase producing Klebsiella pneumoniae clinical isolate KP-14-18 after 16 to 20 hrs by broth microdilution method; format: functional; procedure, shortened: as §1
Escherichia coli [16] = test: Antibacterial activity against drug-resistant NDM1 producing Escherichia coli clinical isolate CF-15-61 after 16 to 20 hrs by broth microdilution method; format: functional; procedure, shortened: as §1
Escherichia coli [17] = test: Antibacterial activity against drug-resistant NDM1 producing Escherichia coli clinical isolate KP-13-58 after 16 to 20 hrs by broth microdilution method; format: functional; procedure, shortened: as §1
Staphylococcus aureus [18] = test: Antibacterial activity against methicillin-resistant Staphylococcus aureus clinical isolate 1104060 after 16 to 20 hrs by broth microdilution method; format: functional; procedure, shortened: as §1
Klebsiella pneumoniae [19] = test: Antibacterial activity against drug-resistant carbapenemase producing Klebsiella pneumoniae clinical isolate KP-14-4 after 16 to 20 hrs by broth microdilution method; format: functional; procedure, shortened: as §1
Staphylococcus aureus [20] = test: Antibacterial activity against methicillin-resistant Staphylococcus aureus clinical isolate 0831010 after 16 to 20 hrs by broth microdilution method; format: functional; procedure, shortened: as §1
Staphylococcus aureus [21] = test: Induction of cytoplasmic membrane depolarization in Staphylococcus aureus ATCC 29213 at 10 to 20 ug/ml measured every 2 mins for 12 mins by DiSC35 dye-based fluorescence assay; format: functional, organism-based; procedure, shortened: as §4
Escherichia coli [22] = test: Antibacterial activity against drug-resistant NDM1 producing Escherichia coli clinical isolate EC-13-49 after 16 to 20 hrs by broth microdilution method; format: functional; procedure, shortened: as §1
Klebsiella pneumoniae [23] = test: Antibacterial activity against drug-resistant carbapenemase producing Klebsiella pneumoniae clinical isolate KP-13-54 after 16 to 20 hrs by broth microdilution method; format: functional; procedure, shortened: as §1
Klebsiella pneumoniae [24] = test: Antibacterial activity against drug-resistant carbapenemase producing Klebsiella pneumoniae clinical isolate EC-13-23 after 16 to 20 hrs by broth microdilution method; format: functional; procedure, shortened: as §1
Staphylococcus aureus [25] = test: Antibacterial activity against methicillin-resistant Staphylococcus aureus clinical isolate 1208143 after 16 to 20 hrs by broth microdilution method; format: functional; procedure, shortened: as §1
Klebsiella pneumoniae [26] = test: Antibacterial activity against drug-resistant carbapenemase producing Klebsiella pneumoniae clinical isolate KP-14-45 after 16 to 20 hrs by broth microdilution method; format: functional; procedure, shortened: as §1
Escherichia coli [27] = test: Induction of inner membrane permeabilization in Escherichia coli ATCC 25922 at 10 to 20 ug/ml measured every 2 mins for 12 mins by propidium iodide staining-based fluorescence assay; format: functional, organism-based; procedure, shortened: as §3
Escherichia coli [28] = test: Antibacterial activity against drug-resistant NDM1 producing Escherichia coli clinical isolate EA-14-61 after 16 to 20 hrs by broth microdilution method; format: functional; procedure, shortened: as §1
Escherichia coli [29] = test: Antibacterial activity against drug-resistant NDM1 producing Escherichia coli clinical isolate Ecl-13-62 after 16 to 20 hrs by broth microdilution method; format: functional; procedure, shortened: as §1
Klebsiella pneumoniae [30] = test: Antibacterial activity against drug-resistant carbapenemase producing Klebsiella pneumoniae clinical isolate KP-14-1 after 16 to 20 hrs by broth microdilution method; format: functional; procedure, shortened: as §1
Staphylococcus aureus [31] = test: Antibacterial activity against methicillin-resistant Staphylococcus aureus clinical isolate 20130911034sau after 16 to 20 hrs by broth microdilution method; format: functional; procedure, shortened: as §1
Klebsiella pneumoniae [32] = test: Antibacterial activity against drug-resistant carbapenemase producing Klebsiella pneumoniae clinical isolate KP-14-5 after 16 to 20 hrs by broth microdilution method; format: functional; procedure, shortened: as §1
Escherichia coli [33] = test: Antibacterial activity against drug-resistant NDM1 producing Escherichia coli clinical isolate Ecl-14-58 after 16 to 20 hrs by broth microdilution method; format: functional; procedure, shortened: as §1
Escherichia coli [34] = test: Antibacterial activity against drug-resistant NDM1 producing Escherichia coli clinical isolate 1460 after 16 to 20 hrs by broth microdilution method; format: functional; procedure, shortened: as §1
Klebsiella pneumoniae [35] = test: Antibacterial activity against drug-resistant carbapenemase producing Klebsiella pneumoniae clinical isolate KP-14-8 after 16 to 20 hrs by broth microdilution method; format: functional; procedure, shortened: as §1
Staphylococcus aureus [36] = test: Antibacterial activity against methicillin-resistant Staphylococcus aureus clinical isolate 1207007 after 16 to 20 hrs by broth microdilution method; format: functional; procedure, shortened: as §1
Escherichia coli [37] = test: Antibacterial activity against drug-resistant NDM1 producing Escherichia coli clinical isolate CF-13-61 after 16 to 20 hrs by broth microdilution method; format: functional; procedure, shortened: as §1
Klebsiella pneumoniae [38] = test: Antibacterial activity against drug-resistant carbapenemase producing Klebsiella pneumoniae clinical isolate KP-14-2 after 16 to 20 hrs by broth microdilution method; format: functional; procedure, shortened: as §1
Salmonella enterica = test: Antibacterial activity against Salmonella enterica ATCC 13076 after 16 to 20 hrs by broth microdilution method; format: functional; procedure, shortened: as §2
Staphylococcus aureus [39] = test: Antibacterial activity against methicillin-resistant Staphylococcus aureus clinical isolate 1105183 cono7 after 16 to 20 hrs by broth microdilution method; format: functional; procedure, shortened: as §1
Escherichia coli [40] = test: Antibacterial activity against Escherichia coli ATCC 25922 after 16 to 20 hrs by broth microdilution method; format: functional; procedure, shortened: as §2

CCCCCCCC[N+](C)(C)CC(=O)Nc1ccc(C(=O)/C=C/c2ccc(F)cc2)cc1.[Cl-]
MIC (Escherichia coli [1]): 16 µg/mL
MIC (Escherichia coli [2]): 16 µg/mL
MIC (Staphylococcus aureus [3]): 2 µg/mL
MIC (Klebsiella pneumoniae [4]): 8 µg/mL
MIC (Escherichia coli [5]): 4 µg/mL
MIC (Klebsiella pneumoniae [6]): 4 µg/mL
MIC (Klebsiella pneumoniae [7]): 8 µg/mL
MIC (Staphylococcus aureus [8]): 1 µg/mL
HC50 at 1 h [9]: 83 µg/mL
MIC (Staphylococcus aureus [10]): 4 µg/mL
MIC (Staphylococcus aureus [11]): 2 µg/mL
Activity (Staphylococcus aureus [12]): Active
MIC (Enterococcus faecalis): 2 µg/mL
MIC (Escherichia coli [13]): 16 µg/mL
Activity (Escherichia coli [14]): Active
MIC (Klebsiella pneumoniae [15]): 8 µg/mL
MIC (Escherichia coli [16]): 4 µg/mL
MIC (Escherichia coli [17]): 1 µg/mL
MIC (Staphylococcus aureus [18]): 8 µg/mL
MIC (Klebsiella pneumoniae [19]): 4 µg/mL
MIC (Staphylococcus aureus [20]): 0.5 µg/mL
Activity (Staphylococcus aureus [21]): Active
MIC (Escherichia coli [22]): 4 µg/mL
MIC (Klebsiella pneumoniae [23]): 4 µg/mL
MIC (Klebsiella pneumoniae [24]): 2 µg/mL
MIC (Staphylococcus aureus [25]): 2 µg/mL
MIC (Klebsiella pneumoniae [26]): 8 µg/mL
Activity (Escherichia coli [27]): Active
MIC (Escherichia coli [28]): 4 µg/mL
MIC (Escherichia coli [29]): 4 µg/mL
MIC (Klebsiella pneumoniae [30]): 4 µg/mL
MIC (Staphylococcus aureus [31]): 0.5 µg/mL
MIC (Klebsiella pneumoniae [32]): 4 µg/mL
MIC (Escherichia coli [33]): 4 µg/mL
MIC (Escherichia coli [34]): 8 µg/mL
MIC (Klebsiella pneumoniae [35]): 4 µg/mL
MIC (Staphylococcus aureus [36]): 0.5 µg/mL
MIC (Escherichia coli [37]): 16 µg/mL
MIC (Klebsiella pneumoniae [38]): 16 µg/mL
MIC (Salmonella enterica): 4 µg/mL
MIC (Staphylococcus aureus [39]): 1 µg/mL
MIC (Escherichia coli [40]): 2 µg/mL

CCCCCCCC[N+](C)(C)CC(=O)Nc1ccc(C(=O)/C=C/c2ccc3ccccc3c2)cc1.[Cl-]
MIC (Escherichia coli [1]): 1 µg/mL
MIC (Escherichia coli [2]): 8 µg/mL
MIC (Staphylococcus aureus [3]): 2 µg/mL
MIC (Klebsiella pneumoniae [4]): 16 µg/mL
MIC (Escherichia coli [5]): 16 µg/mL
MIC (Klebsiella pneumoniae [6]): 16 µg/mL
MIC (Klebsiella pneumoniae [7]): > 128 µg/mL
MIC (Staphylococcus aureus [8]): 2 µg/mL
HC50 at 1 h [9]: 374 µg/mL
MIC (Staphylococcus aureus [10]): 32 µg/mL
MIC (Staphylococcus aureus [11]): 8 µg/mL
Activity (Staphylococcus aureus [12]): Active
MIC (Enterococcus faecalis): 2 µg/mL
MIC (Escherichia coli [13]): 128 µg/mL
Activity (Escherichia coli [14]): Active
MIC (Klebsiella pneumoniae [15]): > 128 µg/mL
MIC (Escherichia coli [16]): 16 µg/mL
MIC (Escherichia coli [17]): 2 µg/mL
MIC (Staphylococcus aureus [18]): 16 µg/mL
MIC (Klebsiella pneumoniae [19]): 32 µg/mL
MIC (Staphylococcus aureus [20]): 1 µg/mL
Activity (Staphylococcus aureus [21]): Active
MIC (Escherichia coli [22]): 16 µg/mL
MIC (Klebsiella pneumoniae [23]): 16 µg/mL
MIC (Klebsiella pneumoniae [24]): 8 µg/mL
MIC (Staphylococcus aureus [25]): 2 µg/mL
MIC (Klebsiella pneumoniae [26]): > 128 µg/mL
Activity (Escherichia coli [27]): Active
MIC (Escherichia coli [28]): 8 µg/mL
MIC (Escherichia coli [29]): 8 µg/mL
MIC (Klebsiella pneumoniae [30]): > 128 µg/mL
MIC (Staphylococcus aureus [31]): 1 µg/mL
MIC (Klebsiella pneumoniae [32]): 16 µg/mL
MIC (Escherichia coli [33]): 16 µg/mL
MIC (Escherichia coli [34]): 16 µg/mL
MIC (Klebsiella pneumoniae [35]): 16 µg/mL
MIC (Staphylococcus aureus [36]): 2 µg/mL
MIC (Escherichia coli [37]): 1 µg/mL
MIC (Klebsiella pneumoniae [38]): > 128 µg/mL
MIC (Salmonella enterica): 8 µg/mL
MIC (Staphylococcus aureus [39]): 1 µg/mL
MIC (Escherichia coli [40]): 8 µg/mL
